The text below walks through data of ChEMBL document CHEMBL1148512, “Fluorophor-labeled spermidine derivatives as fluorescent markers in optical tumor imaging” (Bioorg Med Chem Lett, 2006).

The species named for series [1] is Mus musculus. The series can be described thus: Distribution in muscle of MH3924A hepatoma bearing nude Balc C nu/nu mouse by fluorescence imaging. The series is classed as ADME, organism-based, Muscle tissue. To be noted: in vivo. The procedure, abridged: (§1)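 Male Balb/c nu/nu nude mice (about 20 g) carrying subcutaneous MH3924A rat hepatoma (3–8 mm diameter). Dye given as an iv bolus via lateral tail vein, 500 lmol/kg; PBS-injected controls. Under ip ketamine/xylazine (1 mL/kg), open surgery with chest or abdominal incision. Cooled CCD imaging at 10 min, 1 h and 4 h, 60 s exposure, about 5 cm distance. Photon counts summed per equal-size region of interest (11.6 mm2) over 1 min.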

The species named for series [2] is Mus musculus. The series can be described thus: Distribution in lung of MH3924A hepatoma bearing nude Balc C nu/nu mouse by fluorescence imaging. It counts as ADME, organism-based. The note with it: in vivo. The procedure, abridged:
as §1

Series [3] is filed under the species Mus musculus. The series can be described thus: Distribution in bladder of MH3924A hepatoma bearing nude Balc C nu/nu mouse by fluorescence imaging. It counts as ADME, organism-based, Urinary bladder. The note with it: in vivo. The procedure, abridged: as §1
In series [4] the test system is MH3924A. Briefly: Cellular uptake in rat MH3924A cells. The series is classed as ADME, cell-based. The procedure, abridged: (§2)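 Cultured tumour cells grown on coverslips, incubated with 50 µM dye conjugate for 1, 4 and 24 h, then imaged by confocal laser scanning microscopy. Parallel incubations were run with benzyl viologen, a polyamine uptake inhibitor. B16 cells were also co-cultured with 3T3YMT-MP non-tumour cells, which express yellow fluorescent protein in mitochondria. Unlabelled cells served as reference.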

Series [5] relates to MH3924A. The series can be described thus: Increase in fluorescence in rat MH3924A cells after 24 hrs relative to control. The series is classed as functional, cell-based. The procedure, abridged: (§3)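 Quantitative uptake assay: tumour cells incubated with dye for 24 h. Cell-associated fluorescence is expressed as percent increase over unlabelled tumour cells.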
The subject of series [6] is B16. The series can be described thus: Increase in fluorescence in mouse B16 cells after 24 hrs relative to control. The series is classed as functional, cell-based. The procedure, abridged: as §3
Series [7] deals with MH3924A. The series can be described thus: Cellular uptake in rat MH3924A cells xenografted in nude Balc C nu/nu mouse by fluorescence imaging. It counts as ADME, cell-based. To be noted: in vivo. The procedure, abridged: as §1
The test system of series [8] is B16. Briefly: Cellular uptake in mouse B16 cells. It counts as ADME, cell-based. An outline of the steps:
as §2

Series [9] relates to MH3924A. The series can be described thus: Cytotoxicity against rat MH3924A cells assessed as inhibition of colony formation at 25 uM after 4 hrs. The series is classed as functional, cell-based. An outline of the steps: (§4)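 Colony forming assay in MH3924A and B16 cells. Cells were exposed to dye for 4 h (1–250 µM tested across dyes) and colonies were scored 8 days later. Colony formation is expressed as percent of untreated controls.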

Series [10] deals with B16. The series can be described thus: Cytotoxicity against mouse B16 cells assessed as inhibition of colony formation at 25 uM after 4 hrs. It counts as functional, cell-based. The procedure, abridged: as §4

Active and inactive are the calls of the source. The rule behind the calls is not given here.

In the case of `CNc1ccccc1C(=O)NCCCCNCCCN`, the Drug uptake result in the series listed under Mus musculus [1] was “Not Active”; in the series filed under Mus musculus [2], “Not Active”; in the series listed under Mus musculus [3], “Active”; with MH3924A [4], “Active”; with MH3924A [5], 16%; in the series on B16 [6] it was 19%. For the same molecule, the Drug uptake result in the series with MH3924A [7] is “Active”.
On to `NCCCNCCCCNC(=O)C[C@H](NC(=O)c1ccc(-c2c3ccc(=O)cc-3oc3cc(O)ccc23)c(C(=O)O)c1)C(=O)NCC(=O)NCC(N)=O`, for which the Drug uptake entry in the series with B16 [8] and in the series with MH3924A [4] was “Not Active” each time.
Regarding `Cc1cc2cc3cc(C)c(NC(=O)CC(N)C(=O)NCCCCNCCCN)cc3nc2cc1N` (stereo not drawn) [ASPARTYL(ACRIDINE YELLOW G)SPERMIDINE], the Drug uptake result in the series on B16 [8] and with MH3924A [4] was “Active” throughout. Further, the result in the series with MH3924A [9] and with B16 [10] was Active.
